Measured values as given in ChEMBL document CHEMBL1240422, “Design, synthesis and biological evaluation of 3,5-diaryl-isoxazoline/isoxazole-pyrrolobenzodiazepine conjugates as potential anticancer agents” (2010).
Where a name gives a salt, the structure may show the parent alone. Active and inactive are the calls of the source. The calls are words filed in the database; no cut-off is given here.

Key:
A2780 = experiment: Anticancer activity against human A2780 cells after 48 hrs by SRB assay; type: functional; details: A2780, 48 h
How it was run: (§1)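 Grown in RPMI 1640 with 10% FBS and 2 mM L-glutamine at 37 °C, 5% CO2. Seeded at densities set by doubling time, then preincubated 24 h. Continuous 48 h drug exposure at four concentrations (0.1, 1, 10, 100), triplicate wells. Fixed with cold TCA (final 10%) at 4 °C, 60 min. Stained with 0.4% SRB in 1% acetic acid, eluted with 10 mM Tris base, read at 540/690 nm. Percent growth versus control wells.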

KB = experiment: Anticancer activity against human KB cells after 48 hrs by SRB assay; type: functional; how it was run: as §1
ZR-75-1 = experiment: Anticancer activity against human ZR-75-1 cells after 48 hrs by SRB assay; type: functional; details: ZR-75-1, 48 h
How it was run: (§2)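 Cells grown in RPMI 1640 with 10% FBS and 2 mM L-glutamine, plated at densities set by doubling time, and preincubated 24 h at 37 °C, 5% CO2. Compounds were tested at four concentrations (0.1, 1, 10, 100) in triplicate wells with 48 h continuous exposure. Cells were fixed with cold TCA (10% final, 60 min, 4 °C) and stained with 0.4% SRB in 1% acetic acid (20 min, RT). Dye was eluted with 10 mM Trizma base and read at 540 nm (690 nm reference). Percent growth is relative to control wells, plate by plate.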

SiHa = experiment: Anticancer activity against human SiHa cells after 48 hrs by SRB assay; type: functional; how it was run: as §2
A-375 [1] = experiment: Cell cycle arrest in human A375 cells assessed as accumulation at G0/G1 phase at 4 uM after 24 hrs using propidium iodide staining by FACS; type: functional
How it was run: (§3)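 Treated A375 cells (24 h) were harvested with trypsin-EDTA and fixed in ice-cold 70% ethanol (4 °C, 30 min). After a PBS wash, they were incubated with 1 mg/mL RNase A (37 °C, 30 min) and stained with propidium iodide solution containing trisodium citrate and Triton X-100. DNA content was measured by flow cytometry on 20,000 events. Controls were DMSO-treated.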

A-375 [2] = experiment: Cell cycle arrest in human A375 cells assessed as accumulation at G2/M phase at 4 uM after 24 hrs using propidium iodide staining by FACS; type: functional; how it was run: as §3
A-375 [3] = experiment: Induction of apoptosis in human A375 cells assessed as increase in PPAR protein level at 4 uM after 24 hrs by Western blotting; type: functional, cell-based
How it was run: (§4)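 A375 cells were treated for 24 h and lysed in ice-cold RIPA buffer (1% NP-40, 0.5% deoxycholate, 0.1% SDS, protease inhibitors). Protein was quantified by Bradford assay, and 30 µg/lane was run on 12% SDS-PAGE and transferred to PVDF. Membranes were blocked 2 h at RT in TBST with 5% blocker, incubated with primary antibody overnight at 4 °C, then with HRP secondary (1:2000, 1 h, RT). Detection was by chemiluminescence, with β-actin as loading control.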

A-375 [4] = experiment: Induction of apoptosis in human A375 cells assessed as caspase3 activation at 4 uM after 24 hrs by fluorimetry; type: functional, cell-based
How it was run: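 Caspase-3 activity was measured by a fluorometric assay on lysates of treated and untreated A375 cells.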

A-375 [5] = experiment: Cell cycle arrest in human A375 cells assessed as accumulation at S phase at 4 uM after 24 hrs using propidium iodide staining by FACS; type: functional; how it was run: as §3
A-375 [6] = experiment: Induction of apoptosis in human A375 cells assessed as reduction in CDK2 protein level at 4 uM after 24 hrs by Western blotting; type: functional, cell-based; how it was run: as §4

SMILES | GI50 (A2780) | GI50 (KB) | GI50 (ZR-75-1) | GI50 (SiHa) | Activity (A-375 [1]) | Activity (A-375 [2]) | Activity (A-375 [3]) | Activity (A-375 [4]) | Activity (A-375 [5]) | Activity (A-375 [6])
COc1ccc(-c2cc(-c3cc(OC)c(OC)c(OC)c3)on2)cc1OCCCCCOc1cc2c(cc1OC)C(=O)N1CCC[C@H]1C=N2 | 120 nM | 130 nM | < 100 nM | 130 nM | – | – | – | – | – | –
COc1ccc(C2CC(c3cc(OC)c(OC)c(OC)c3)=NO2)cc1OCCCCCOc1cc2c(cc1OC)C(=O)N1CCC[C@H]1C=N2 (some centres undefined) | 140 nM | 160 nM | 120 nM | 160 nM | – | – | – | – | – | –
COc1cc2c(cc1OCCCCOc1c(OC)cc(C3CC(c4cc(OC)c(OC)c(OC)c4)=NO3)cc1OC)N=C[C@@H]1CCCN1C2=O (some centres undefined) | 150 nM | 180 nM | 150 nM | 170 nM | – | – | – | – | – | –
COc1ccc(-c2cc(-c3cc(OC)c(OC)c(OC)c3)on2)cc1OCCCCOc1cc2c(cc1OC)C(=O)N1CCC[C@H]1C=N2 | 140 nM | 150 nM | 100 nM | 150 nM | – | – | – | – | – | –
COc1ccc(C2CC(c3cc(OC)c(OC)c(OC)c3)=NO2)cc1OCCCOc1cc2c(cc1OC)C(=O)N1CCC[C@H]1C=N2 (some centres undefined) | 150 nM | 160 nM | 130 nM | 180 nM | – | – | – | – | – | –
COc1cc(C2=NOC(c3cc(OC)c(OC)c(OC)c3)C2)ccc1OCCCCCOc1cc2c(cc1OC)C(=O)N1CCC[C@H]1C=N2 (some centres undefined) | < 100 nM | < 100 nM | < 100 nM | < 100 nM | 92.45% | 1.15% | Active | Active | 6.4% | Active
COc1ccc(-c2cc(-c3cc(OC)c(OC)c(OC)c3)on2)cc1OCCCOc1cc2c(cc1OC)C(=O)N1CCC[C@H]1C=N2 | 150 nM | 170 nM | 130 nM | 150 nM | – | – | – | – | – | –
COc1cc2c(cc1OCCCOc1c(OC)cc(-c3cc(-c4cc(OC)c(OC)c(OC)c4)on3)cc1OC)N=C[C@@H]1CCCN1C2=O | 130 nM | 150 nM | 180 nM | 150 nM | – | – | – | – | – | –
COc1cc2c(cc1OCCCCCOc1c(OC)cc(C3CC(c4cc(OC)c(OC)c(OC)c4)=NO3)cc1OC)N=C[C@@H]1CCCN1C2=O (some centres undefined) | 150 nM | 180 nM | 180 nM | 180 nM | – | – | – | – | – | –
COc1cc2c(cc1O)N=C[C@@H]1CCCN1C2=O | 140 nM | 170 nM | – | 170 nM | 88.05% | 1.33% | – | – | 10.62% | –
COc1cccc2c1C(=O)c1c(O)c3c(c(O)c1C2=O)C[C@@](O)(C(=O)CO)C[C@@H]3O[C@H]1C[C@H](N)[C@H](O)[C@H](C)O1 [DOXORUBICIN HYDROCHLORIDE] | < 100 nM | 160 nM | < 100 nM | 1900 nM | – | – | – | – | – | –
COc1cc(C2=NOC(c3cc(OC)c(OC)c(OC)c3)C2)ccc1O (centres undefined) | – | – | – | – | 82.59% | 1.82% | – | – | 15.59% | –
COc1cc2c(cc1OCCCCCOc1c(OC)cc(-c3cc(-c4cc(OC)c(OC)c(OC)c4)on3)cc1OC)N=C[C@@H]1CCCN1C2=O | 140 nM | 160 nM | 100 nM | 160 nM | – | – | – | – | – | –
